From ChEMBL document CHEMBL1149302, “Design, synthesis, and pharmacological characterization of novel, potent NMDA receptor antagonists” (J Med Chem, 2004)
The source made the active and inactive calls. No cut-off for these calls is given here.

Tests used:
[1] = Displacement of [3H]kainic acid from rat brain kainate receptor
Outline: (§1)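 Rat brain membranes prepared per Ransom and Stec with modifications. Radioligand binding with 5 nM [3H]AMPA, or 5 nM [3H]kainic acid in the absence of CaCl2. Bound radioactivity measured by scintillation counting. Racemates tested. Values are antilog of log mean of at least three experiments.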

Mus musculus [2] = assay: Anticonvulsant activity in ip dosed DBA/2 mouse assessed as inhibition of tonic extension seizures; type: functional; conditions: DBA/2, ip
Outline: (§2)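 Male DBA/2 mice (6-12 g, 22-26 days old) dosed ip in 100 μL/10 g. Compounds dissolved in 0.1 mM NaOH and brought to pH 7.3-7.7 with phosphate buffer; vehicle water. 45 min after dosing, a 110 dB bell sounded for 60 s or until clonic seizure onset. Seizure scoring: wild running 1, clonus 2, tonic extension 3, respiratory arrest 4. ED50 reported in μmol/kg.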

[3] = Displacement of [3H]AMPA from rat cortex AMPA receptor; outline: as §1
Mus musculus [4] = assay: Anticonvulsant activity in ip dosed DBA/2 mouse assessed as inhibition of clonic seizures; type: functional; conditions: DBA/2, ip; outline: as §2
Glutamate NMDA receptor [5] = assay: Displacement of [3H]CGP-39653 from rat brain NMDA receptor
Outline: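 Rat brain membranes prepared per Ransom and Stec with modifications. Binding with 2 nM [3H]CGP 39653, with bound radioactivity measured by scintillation counting. Racemates tested. Values are antilog of log mean of at least three experiments.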

[6] = target: Metabotropic glutamate receptor 2 (Rattus norvegicus) (UniProt P31421); assay: Activity at rat mGluR2 expressed in CHO cells at 1 mM; type: cell-based
Outline: (§3)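 Rat mGluR1α, mGluR2, mGluR4a and mGluR5a each expressed in CHO cell lines. Compounds tested at 1 mM for both agonist and antagonist activity.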

[7] = target: Metabotropic glutamate receptor 4 (Rattus norvegicus) (UniProt P31423); assay: Activity at rat mGluR4a expressed in CHO cells at 1 mM; type: cell-based; outline: as §3
[8] = target: Metabotropic glutamate receptor 1 (Rattus norvegicus) (UniProt P23385); assay: Activity at rat mGluR1 expressed in CHO cells at 1 mM; type: cell-based; outline: as §3
[9] = target: Metabotropic glutamate receptor 5 (Rattus norvegicus) (UniProt P31424); assay: Activity at rat mGluR5a expressed in CHO cells at 1 mM; type: cell-based; outline: as §3
[10] = Activity at NMDA receptor in rat corticle slice assessed as antagonism of 10 uM NMDA-induced response; type: functional
Outline: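 Modified rat cortical wedge preparation; depolarizing responses induced by NMDA (10 μM) recorded and antagonism measured. Racemates tested. Values are antilog of the log mean of at least three individual experiments, with ±SEM on a logarithmic distribution.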

Mus musculus [11] = assay: Reduction of locomotor activity in DBA/2 mouse at 100 […], ip; type: functional, organism-based
Rattus norvegicus [12] = species: Rattus norvegicus; assay: Activity at Kainate receptor in rat cortical slice assessed as antagonism of 5 uM kainic acid-induced response; type: functional
Mus musculus [13] = assay: Induction of sedation in DBA/2 mouse at 100 […], ip; type: functional, organism-based
Rattus norvegicus [14] = species: Rattus norvegicus; assay: Activity at AMPA receptor in rat cortical slice assessed as antagonism of 5 uM AMPA-induced response; type: functional
Glutamate NMDA receptor [15] = assay: Displacement of [3H]CPP from rat brain NMDA receptor

Chain of Metabotropic glutamate receptor 4 (Rattus norvegicus) (P31423 whole entry): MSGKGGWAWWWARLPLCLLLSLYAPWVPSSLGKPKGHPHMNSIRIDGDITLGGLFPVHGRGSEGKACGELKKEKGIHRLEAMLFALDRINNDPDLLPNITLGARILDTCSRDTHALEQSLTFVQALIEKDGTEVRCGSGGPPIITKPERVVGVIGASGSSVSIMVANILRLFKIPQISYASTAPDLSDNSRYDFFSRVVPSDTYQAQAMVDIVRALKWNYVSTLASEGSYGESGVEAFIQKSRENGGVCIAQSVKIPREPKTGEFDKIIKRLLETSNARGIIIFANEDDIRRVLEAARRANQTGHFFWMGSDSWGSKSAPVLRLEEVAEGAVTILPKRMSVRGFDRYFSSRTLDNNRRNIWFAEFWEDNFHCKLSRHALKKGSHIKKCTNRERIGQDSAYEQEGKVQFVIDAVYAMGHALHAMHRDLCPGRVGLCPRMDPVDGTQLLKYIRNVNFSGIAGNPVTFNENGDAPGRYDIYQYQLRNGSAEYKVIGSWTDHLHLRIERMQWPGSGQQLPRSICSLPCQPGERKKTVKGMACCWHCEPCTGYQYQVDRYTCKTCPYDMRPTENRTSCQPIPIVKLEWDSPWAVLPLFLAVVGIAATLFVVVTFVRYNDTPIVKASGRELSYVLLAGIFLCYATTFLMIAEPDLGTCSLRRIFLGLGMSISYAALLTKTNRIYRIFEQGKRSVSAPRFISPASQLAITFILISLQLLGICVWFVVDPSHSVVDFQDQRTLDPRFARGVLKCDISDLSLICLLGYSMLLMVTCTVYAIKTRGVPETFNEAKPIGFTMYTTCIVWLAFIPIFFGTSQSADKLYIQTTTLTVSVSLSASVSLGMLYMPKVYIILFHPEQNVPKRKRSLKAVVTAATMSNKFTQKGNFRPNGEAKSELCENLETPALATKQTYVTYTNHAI
Chain of Metabotropic glutamate receptor 5 (Rattus norvegicus) (P31424 21-1203 limits assumed): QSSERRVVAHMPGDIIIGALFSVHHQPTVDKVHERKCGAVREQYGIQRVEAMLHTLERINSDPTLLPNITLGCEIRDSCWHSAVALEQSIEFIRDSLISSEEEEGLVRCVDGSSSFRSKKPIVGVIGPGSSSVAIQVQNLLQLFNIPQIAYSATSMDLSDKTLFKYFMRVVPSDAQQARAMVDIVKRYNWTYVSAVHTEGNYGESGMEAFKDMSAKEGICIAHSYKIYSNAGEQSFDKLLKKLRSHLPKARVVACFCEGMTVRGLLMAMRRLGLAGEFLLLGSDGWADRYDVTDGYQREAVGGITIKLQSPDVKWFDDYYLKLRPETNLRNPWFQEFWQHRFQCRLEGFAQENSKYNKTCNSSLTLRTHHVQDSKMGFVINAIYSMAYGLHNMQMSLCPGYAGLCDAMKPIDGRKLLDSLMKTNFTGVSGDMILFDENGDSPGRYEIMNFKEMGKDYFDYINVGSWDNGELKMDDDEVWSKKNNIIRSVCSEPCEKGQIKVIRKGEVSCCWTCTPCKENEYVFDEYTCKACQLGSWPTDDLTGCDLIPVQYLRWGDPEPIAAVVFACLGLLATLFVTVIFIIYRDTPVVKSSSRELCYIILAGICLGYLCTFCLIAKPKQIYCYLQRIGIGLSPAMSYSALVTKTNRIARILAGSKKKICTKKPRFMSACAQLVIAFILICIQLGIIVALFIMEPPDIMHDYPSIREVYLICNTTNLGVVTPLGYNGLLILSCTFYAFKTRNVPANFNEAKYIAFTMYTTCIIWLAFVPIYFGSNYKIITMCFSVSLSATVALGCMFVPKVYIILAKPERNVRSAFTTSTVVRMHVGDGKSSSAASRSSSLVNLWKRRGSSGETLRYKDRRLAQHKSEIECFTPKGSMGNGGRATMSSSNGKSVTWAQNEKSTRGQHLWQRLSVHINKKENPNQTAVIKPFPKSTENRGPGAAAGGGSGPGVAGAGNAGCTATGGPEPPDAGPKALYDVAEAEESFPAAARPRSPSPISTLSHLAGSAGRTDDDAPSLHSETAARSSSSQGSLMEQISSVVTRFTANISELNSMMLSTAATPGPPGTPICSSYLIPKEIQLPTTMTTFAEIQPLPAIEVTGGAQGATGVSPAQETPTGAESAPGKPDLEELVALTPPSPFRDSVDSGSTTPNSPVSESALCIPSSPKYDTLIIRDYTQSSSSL
Chain of Metabotropic glutamate receptor 2 (Rattus norvegicus) (P31421 19-872 limits assumed): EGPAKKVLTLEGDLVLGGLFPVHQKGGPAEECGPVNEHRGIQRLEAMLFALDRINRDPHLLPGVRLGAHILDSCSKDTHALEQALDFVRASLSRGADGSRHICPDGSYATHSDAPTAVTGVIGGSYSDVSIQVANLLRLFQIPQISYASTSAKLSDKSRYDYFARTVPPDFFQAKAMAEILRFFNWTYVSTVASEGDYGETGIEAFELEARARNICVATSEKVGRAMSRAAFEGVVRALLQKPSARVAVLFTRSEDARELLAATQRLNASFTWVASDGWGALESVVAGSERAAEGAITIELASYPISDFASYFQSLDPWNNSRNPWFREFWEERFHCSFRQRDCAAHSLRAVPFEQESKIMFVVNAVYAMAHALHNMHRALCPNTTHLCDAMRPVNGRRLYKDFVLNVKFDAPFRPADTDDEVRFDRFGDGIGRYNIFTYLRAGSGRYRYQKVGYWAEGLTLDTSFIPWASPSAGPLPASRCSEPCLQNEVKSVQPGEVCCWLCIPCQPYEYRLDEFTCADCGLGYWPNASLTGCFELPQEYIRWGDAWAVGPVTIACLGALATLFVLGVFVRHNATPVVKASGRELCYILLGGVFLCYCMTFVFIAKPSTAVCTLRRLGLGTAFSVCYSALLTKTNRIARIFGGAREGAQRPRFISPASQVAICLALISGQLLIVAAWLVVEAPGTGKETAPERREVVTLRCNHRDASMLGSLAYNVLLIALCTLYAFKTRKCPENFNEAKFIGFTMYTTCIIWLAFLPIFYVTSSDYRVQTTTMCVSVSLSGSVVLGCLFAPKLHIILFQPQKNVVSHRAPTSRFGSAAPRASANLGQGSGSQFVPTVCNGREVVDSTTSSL
Chain of Metabotropic glutamate receptor 1 (Rattus norvegicus) (P23385 19-1199 limits assumed): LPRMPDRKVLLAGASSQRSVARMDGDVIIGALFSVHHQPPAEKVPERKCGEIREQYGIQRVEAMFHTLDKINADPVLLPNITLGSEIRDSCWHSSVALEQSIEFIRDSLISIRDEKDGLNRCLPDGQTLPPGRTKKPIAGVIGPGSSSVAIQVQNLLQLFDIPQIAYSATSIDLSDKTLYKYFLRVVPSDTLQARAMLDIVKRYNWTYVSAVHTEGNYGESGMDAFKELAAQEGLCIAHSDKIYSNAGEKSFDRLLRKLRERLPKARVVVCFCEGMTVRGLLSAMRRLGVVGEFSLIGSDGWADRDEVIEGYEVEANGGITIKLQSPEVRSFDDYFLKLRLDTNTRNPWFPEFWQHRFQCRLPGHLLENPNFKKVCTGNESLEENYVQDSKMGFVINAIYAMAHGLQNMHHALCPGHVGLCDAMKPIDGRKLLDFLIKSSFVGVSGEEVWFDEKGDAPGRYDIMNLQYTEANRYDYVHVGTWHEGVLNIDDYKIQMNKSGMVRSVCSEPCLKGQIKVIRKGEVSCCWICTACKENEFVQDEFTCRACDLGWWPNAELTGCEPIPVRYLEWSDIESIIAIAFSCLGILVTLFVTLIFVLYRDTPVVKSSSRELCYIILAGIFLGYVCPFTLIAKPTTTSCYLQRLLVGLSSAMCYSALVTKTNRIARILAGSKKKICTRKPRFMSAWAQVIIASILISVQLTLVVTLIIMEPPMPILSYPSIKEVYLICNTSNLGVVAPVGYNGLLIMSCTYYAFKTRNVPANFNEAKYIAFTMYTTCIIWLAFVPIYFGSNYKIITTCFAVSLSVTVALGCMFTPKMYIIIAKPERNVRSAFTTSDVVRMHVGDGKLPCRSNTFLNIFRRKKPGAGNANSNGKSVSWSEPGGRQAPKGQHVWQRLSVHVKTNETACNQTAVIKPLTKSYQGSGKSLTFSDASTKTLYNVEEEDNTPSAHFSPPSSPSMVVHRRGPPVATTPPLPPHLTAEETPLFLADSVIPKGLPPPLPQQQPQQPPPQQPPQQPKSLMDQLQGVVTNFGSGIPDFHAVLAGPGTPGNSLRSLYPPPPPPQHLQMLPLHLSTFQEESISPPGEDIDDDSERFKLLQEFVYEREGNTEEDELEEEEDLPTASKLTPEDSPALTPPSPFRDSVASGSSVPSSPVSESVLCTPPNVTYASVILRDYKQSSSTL

Q: With N[C@@]1(C(=O)O)C[C@@H]2ON=C(C(=O)O)[C@@H]2C1 (racemic) as the compound, how does the IC50 [1] read?
A: Its IC50 is over 100 µM.

Q: What about the ED50 (Mus musculus [2]) of the same compound?
A: The ED50 was 22 µmol/kg.

Q: And the IC50 [3]?
A: The IC50 was over 100 µM.

Q: What about the ED50 (Mus musculus [4]) of the same compound?
A: Its ED50 is 28 µmol/kg.

Q: What about the Ki (Glutamate NMDA receptor [5]) of the same compound?
A: The Ki was 0.37 µM.

Q: Which IC50 [1] does the source give for CC1(C)ON=C(C(=O)O)[C@H]1C[C@@H](N)C(=O)O (relative stereo) here?
A: The IC50 was over 100 µM.

Q: And the Activity [6]?
A: The Activity was “inactive”.

Q: And the Activity [7]?
A: Its Activity is “inactive”.

Q: And the IC50 [3]?
A: The IC50 was over 100 µM.

Q: And the Activity [8]?
A: Its Activity is “inactive”.

Q: What about the Activity [9] of the same compound?
A: The Activity was “inactive”.

Q: What about the Ki (Glutamate NMDA receptor [5]) of the same compound?
A: The Ki was over 100 µM.

Q: For CC1(C)ON=C(C(=O)O)[C@H]1C[C@H](N)C(=O)O (relative stereo), which IC50 [1] is on record?
A: The IC50 was over 100 µM.

Q: What about the Activity [6] of the same compound?
A: Its Activity is “inactive”.

Q: What about the Activity [7] of the same compound?
A: The Activity was “inactive”.

Q: And the IC50 [3]?
A: Its IC50 is 12 µM.

Q: And the Activity [8]?
A: Its Activity is “inactive”.

Q: What about the Activity [9] of the same compound?
A: The Activity was “inactive”.

Q: And the Ki (Glutamate NMDA receptor [5])?
A: The Ki was 79 µM.

Q: With N[C@@H](C[C@@H]1CC(C(=O)O)=NO1)C(=O)O (relative stereo) as the compound, how does the IC50 [1] read?
A: The IC50 was over 100 µM.

Q: And the IC50 [10]?
A: The IC50 was 14.2 µM.

Q: And the Activity [6]?
A: Its Activity is “inactive”.

Q: What about the ED50 (Mus musculus [2]) of the same compound?
A: Its ED50 is 13.9 µmol/kg.

Q: What about the Activity (Mus musculus [11]) of the same compound?
A: Its Activity is “Active”.

Q: What about the Activity [7] of the same compound?
A: Its Activity is “inactive”.

Q: What about the IC50 [3] of the same compound?
A: Its IC50 is over 100 µM.

Q: And the Activity [8]?
A: The Activity was “inactive”.

Q: What about the Activity (Rattus norvegicus [12]) of the same compound?
A: The Activity was “inactive”.

Q: What about the ED50 (Mus musculus [4]) of the same compound?
A: The ED50 was 17.9 µmol/kg.

Q: What about the Activity [9] of the same compound?
A: Its Activity is “inactive”.

Q: What about the Activity (Mus musculus [13]) of the same compound?
A: The Activity was “Active”.

Q: What about the Ki (Glutamate NMDA receptor [5]) of the same compound?
A: The Ki was 0.21 µM.

Q: What about the Activity (Rattus norvegicus [14]) of the same compound?
A: Its Activity is “inactive”.

Q: For N[C@H](C[C@@H]1CC(C(=O)O)=NO1)C(=O)O (relative stereo), which IC50 [1] is on record?
A: Its IC50 is over 100 µM.

Q: What about the Activity [6] of the same compound?
A: Its Activity is “inactive”.

Q: And the ED50 (Mus musculus [2])?
A: The ED50 was 19.7 µmol/kg.

Q: And the Activity [7]?
A: The Activity was “inactive”.

Q: And the IC50 [3]?
A: Its IC50 is over 100 µM.

Q: What about the Activity [8] of the same compound?
A: The Activity was “inactive”.

Q: What about the ED50 (Mus musculus [4]) of the same compound?
A: Its ED50 is 29.9 µmol/kg.

Q: What about the Activity [9] of the same compound?
A: Its Activity is “inactive”.

Q: What about the Ki (Glutamate NMDA receptor [5]) of the same compound?
A: The Ki was 0.96 µM.

Q: Which ED50 (Mus musculus [2]) does the source give for O=C(O)C1CN(C/C=C/P(=O)(O)O)CCN1 (single isomer, unassigned; (-)) here?
A: Its ED50 is 1.3 µmol/kg.

Q: What about the ED50 (Mus musculus [4]) of the same compound?
A: The ED50 was 3.5 µmol/kg.

Q: What about the Ki (Glutamate NMDA receptor [15]) of the same compound?
A: Its Ki is 0.04 µM.

Q: Which ED50 (Mus musculus [2]) does the source give for O=C1NC(=O)C(c2ccccc2)(c2ccccc2)N1 [PHENYTOIN] here?
A: The ED50 was 7.3 µmol/kg.

Q: And the ED50 (Mus musculus [4])?
A: Its ED50 is 9.1 µmol/kg.
